Active and inactive are the calls of the source. The rule behind the calls is not given here.
test system: Staphylococcus aureus; experiment: Antimicrobial activity against Staphylococcus aureus ATCC 6538 assessed as growth inhibition of planktonic forms incubated for 24 hrs; type: organism-based; conditions: in vitro
In short: (§1)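 Broth microdilution in tryptic soy broth. Two-fold series 100 to 0.75 μg/mL made from a 1 mg/mL stock in 0.9% NaCl. Inoculum ~10⁶ cfu/mL taken from a 24 h culture, 37 °C 24 h.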

SMILES	MIC [mg/L]
Br.Fc1ccc(-c2cn3nc(-c4c[nH]c5ccc(Br)cc45)sc3n2)cc1	> 100
Br.COc1cccc(-c2cn3nc(-c4cn(C)c5ccc(Cl)cc45)sc3n2)c1	> 100
Br.COc1cccc(-c2cn3nc(-c4c[nH]c5ccc(Br)cc45)sc3n2)c1	> 100
Cn1cc(-c2nn3cc(-c4ccc([N+](=O)[O-])cc4)nc3s2)c2ccccc21	> 100

test system: Staphylococcus epidermidis; experiment: Antibiofilm activity against Staphylococcus epidermidis ATCC 12228 incubated for 24 hrs by crystal violet-staining based assay; type: functional; conditions: not given
In short: (§2)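 Biofilm prevention: 0.5 McFarland inoculum (2.5 µL) in 100 µL TSB with 2% w/v glucose, compound present from the start over 100–0.1 µg/mL, 37 °C 24 h. Washed with PBS, stained 0.1% w/v crystal violet 30 min, eluted with 33% v/v acetic acid, read at 570 nm. BIC50 (50% inhibition versus untreated control) derived by linear regression; triplicate, repeated at least twice.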

SMILES	MBIC50	inhibition
Br.Fc1ccc(-c2cn3nc(-c4c[nH]c5ccc(Br)cc45)sc3n2)cc1	inactive	
Br.COc1cccc(-c2cn3nc(-c4cn(C)c5ccc(Cl)cc45)sc3n2)c1	23.9 µM	Dose-dependent effect
Br.COc1cccc(-c2cn3nc(-c4c[nH]c5ccc(Br)cc45)sc3n2)c1	inactive	
Cn1cc(-c2nn3cc(-c4ccc([N+](=O)[O-])cc4)nc3s2)c2ccccc21	21 µM	Dose-dependent effect

test system: Pseudomonas aeruginosa; experiment: Antibiofilm activity against Pseudomonas aeruginosa ATCC 15442 incubated for 24 hrs by crystal violet-staining based assay; type: functional; conditions: not given; in short: as §2

SMILES	MBIC50	inhibition
Br.Fc1ccc(-c2cn3nc(-c4c[nH]c5ccc(Br)cc45)sc3n2)cc1	inactive	
Br.COc1cccc(-c2cn3nc(-c4c[nH]c5ccc(Br)cc45)sc3n2)c1	inactive	
Cn1cc(-c2nn3cc(-c4ccc([N+](=O)[O-])cc4)nc3s2)c2ccccc21	30.1 µM	Dose-dependent effect

test system: Staphylococcus aureus; experiment: Antibiofilm activity against Staphylococcus aureus ATCC 25923 incubated for 24 hrs by crystal violet-staining based assay; type: functional; conditions: not given; in short: as §2

SMILES	MBIC50	inhibition
Br.Fc1ccc(-c2cn3nc(-c4c[nH]c5ccc(Br)cc45)sc3n2)cc1	inactive	
Br.COc1cccc(-c2cn3nc(-c4c[nH]c5ccc(Br)cc45)sc3n2)c1	inactive	
Cn1cc(-c2nn3cc(-c4ccc([N+](=O)[O-])cc4)nc3s2)c2ccccc21	21 µM	Dose-dependent effect

test system: Escherichia coli; experiment: Antimicrobial activity against Escherichia coli ATCC 25922 assessed as growth inhibition of planktonic forms incubated for 24 hrs; type: organism-based; conditions: in vitro; in short: as §1

SMILES	MIC [mg/L]
Br.Fc1ccc(-c2cn3nc(-c4c[nH]c5ccc(Br)cc45)sc3n2)cc1	> 100
Br.COc1cccc(-c2cn3nc(-c4cn(C)c5ccc(Cl)cc45)sc3n2)c1	> 100
Br.COc1cccc(-c2cn3nc(-c4c[nH]c5ccc(Br)cc45)sc3n2)c1	> 100
Cn1cc(-c2nn3cc(-c4ccc([N+](=O)[O-])cc4)nc3s2)c2ccccc21	> 100

test system: Escherichia coli; experiment: Antibiofilm activity against Escherichia coli ATCC 25922 incubated for 24 hrs by crystal violet-staining based assay; type: functional; conditions: not given; in short: as §2

SMILES	MBIC50	inhibition
Br.Fc1ccc(-c2cn3nc(-c4c[nH]c5ccc(Br)cc45)sc3n2)cc1	inactive	
Br.COc1cccc(-c2cn3nc(-c4c[nH]c5ccc(Br)cc45)sc3n2)c1	inactive	
Cn1cc(-c2nn3cc(-c4ccc([N+](=O)[O-])cc4)nc3s2)c2ccccc21	34.3 µM	Dose-dependent effect

test system: Staphylococcus aureus; experiment: Antimicrobial activity against Staphylococcus aureus ATCC 25923 assessed as growth inhibition of planktonic forms incubated for 24 hrs; type: organism-based; conditions: in vitro; in short: as §1

SMILES	MIC [mg/L]
Br.Fc1ccc(-c2cn3nc(-c4c[nH]c5ccc(Br)cc45)sc3n2)cc1	> 100
Br.COc1cccc(-c2cn3nc(-c4cn(C)c5ccc(Cl)cc45)sc3n2)c1	> 100
Br.COc1cccc(-c2cn3nc(-c4c[nH]c5ccc(Br)cc45)sc3n2)c1	> 100
Cn1cc(-c2nn3cc(-c4ccc([N+](=O)[O-])cc4)nc3s2)c2ccccc21	> 100

test system: Escherichia coli; experiment: Antibiofilm activity against Escherichia coli ATCC 25922 assessed as inhibition of biofilm formation at 100 ug/ml incubated for 24 hrs by crystal violet-staining based assay; type: functional; conditions: ATCC 25922, 24 h

SMILES	inhibition at 100 µg/mL [%]
Br.COc1cccc(-c2cn3nc(-c4cn(C)c5ccc(Cl)cc45)sc3n2)c1	< 15

test system: Staphylococcus aureus; experiment: Antibiofilm activity against Staphylococcus aureus ATCC 25923 assessed as inhibition of biofilm formation at 100 ug/ml incubated for 24 hrs by crystal violet-staining based assay; type: functional; conditions: ATCC 25923, 24 h

SMILES	inhibition at 100 µg/mL [%]
Br.COc1cccc(-c2cn3nc(-c4cn(C)c5ccc(Cl)cc45)sc3n2)c1	< 15

test system: Staphylococcus epidermidis; experiment: Antimicrobial activity against Staphylococcus epidermidis ATCC 12228 assessed as growth inhibition of planktonic forms incubated for 24 hrs; type: organism-based; conditions: in vitro; in short: as §1

SMILES	MIC [mg/L]
Br.Fc1ccc(-c2cn3nc(-c4c[nH]c5ccc(Br)cc45)sc3n2)cc1	> 100
Br.COc1cccc(-c2cn3nc(-c4cn(C)c5ccc(Cl)cc45)sc3n2)c1	> 100
Br.COc1cccc(-c2cn3nc(-c4c[nH]c5ccc(Br)cc45)sc3n2)c1	> 100
Cn1cc(-c2nn3cc(-c4ccc([N+](=O)[O-])cc4)nc3s2)c2ccccc21	> 100

test system: Staphylococcus aureus; experiment: Antibiofilm activity against Staphylococcus aureus ATCC 6538 incubated for 24 hrs by crystal violet-staining based assay; type: functional; conditions: not given; in short: as §2

SMILES	MBIC50	inhibition
Br.Fc1ccc(-c2cn3nc(-c4c[nH]c5ccc(Br)cc45)sc3n2)cc1	inactive	
Br.COc1cccc(-c2cn3nc(-c4c[nH]c5ccc(Br)cc45)sc3n2)c1	inactive	
Cn1cc(-c2nn3cc(-c4ccc([N+](=O)[O-])cc4)nc3s2)c2ccccc21	3 µM	Dose-dependent effect

test system: Staphylococcus aureus; experiment: Antibiofilm activity against Staphylococcus aureus ATCC 6538 assessed as inhibition of biofilm formation at 100 ug/ml incubated for 24 hrs by crystal violet-staining based assay; type: functional; conditions: ATCC 6538, 24 h

SMILES	inhibition at 100 µg/mL [%]
Br.COc1cccc(-c2cn3nc(-c4cn(C)c5ccc(Cl)cc45)sc3n2)c1	< 15

test system: Pseudomonas aeruginosa; experiment: Antibiofilm activity against Pseudomonas aeruginosa ATCC 15442 assessed as inhibition of biofilm formation at 100 ug/ml incubated for 24 hrs by crystal violet-staining based assay; type: functional; conditions: ATCC 15442, 24 h

SMILES	inhibition at 100 µg/mL [%]
Br.COc1cccc(-c2cn3nc(-c4cn(C)c5ccc(Cl)cc45)sc3n2)c1	< 15

test system: Pseudomonas aeruginosa; experiment: Antimicrobial activity against Pseudomonas aeruginosa ATCC 15442 assessed as growth inhibition of planktonic forms incubated for 24 hrs; type: organism-based; conditions: in vitro; in short: as §1

SMILES	MIC [mg/L]
Br.Fc1ccc(-c2cn3nc(-c4c[nH]c5ccc(Br)cc45)sc3n2)cc1	> 100
Br.COc1cccc(-c2cn3nc(-c4cn(C)c5ccc(Cl)cc45)sc3n2)c1	> 100
Br.COc1cccc(-c2cn3nc(-c4c[nH]c5ccc(Br)cc45)sc3n2)c1	> 100
Cn1cc(-c2nn3cc(-c4ccc([N+](=O)[O-])cc4)nc3s2)c2ccccc21	> 100

— ChEMBL document CHEMBL4339190, “2,6-Disubstituted imidazo[2,1-b][1,3,4]thiadiazole derivatives as potent staphylococcal biofilm inhibitors” (Eur J Med Chem, 2019)
